Active and inactive are the calls of the source. No cut-off for these calls is given here.
Assays:
Mus musculus [1] = experiment: Toxicity in CD1 mouse assessed as survival at 300 mg/kg, po after 3 days; type: organism-based; design: dose 300 mg/kg, route oral; settings: in vivo, 72 h
Outline: (§1)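 Healthy 2-month-old female CD1 mice (20–22 g), groups of 5–7, given one oral dose by intragastric syringe or one i.p. injection. Compound suspended in saline:Tween 80 (4:1) with sonication just before dosing; vehicle-treated controls included. Weighed and observed daily over 3 days for skin, physical aspect, activity and faeces; survival recorded at day 3.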

Mus musculus [2] = experiment: Toxicity in CD1 mouse liver at 450 mg/kg, po after 3 days by histological study; type: organism-based; design: dose 450 mg/kg, route oral; settings: in vivo, 72 h
Outline: (§2)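 Healthy female CD1 mice (20–22 g), 5–7 per group, given a single oral (intragastric) or i.p. dose in saline:Tween 80 (4:1) vehicle. Sacrificed on day 3 after ether anaesthesia. Organs fixed in 10% aqueous formalin for histology. Scored against untreated animals from no change to +++ (many changes).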

Mus musculus [3] = experiment: Toxicity in CD1 mouse assessed as decrease in weight respect to day zero at 450 mg/kg, po after 3 days; type: organism-based; design: dose 450 mg/kg, route oral; scale not given: the % may be the effect or the level left; settings: in vivo, 72 h
Outline: (§3)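 Healthy 2-month-old female CD1 mice (20–22 g, 5–7 per group) received one dose. Oral doses of 450 or 300 mg/kg were given by intragastric syringe; i.p. doses of 300 or 150 mg/kg by injection. Drugs were suspended in saline:Tween 80 (4:1), and a vehicle-only control was included. Mice were weighed and observed daily for 3 days. Weight change is expressed as percent relative to day zero.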

Trypanosoma cruzi [4] = experiment: Antitrypanosomal activity against Trypanosoma cruzi infected in po dosed CD1 mouse assessed as prevention of inflammatory infiltrates in heart administered daily for 14 days measured on day 45; type: functional, organism-based
Outline: (§4)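 T. cruzi, a Uruguayan patient isolate, was inoculated intradermally into 2-month-old female CD1 mice (20–22 g). Dosing began on day 15 after parasitaemia was observed. Drugs were suspended in saline:Tween 80 (4:1) and given by intragastric syringe once daily for 14 days, with untreated controls. On day 45 after treatment start, heart and muscle sections were scored by two independent observers for amastigotes and inflammatory infiltrates. Groups had 5–7 mice.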

Mus musculus [5] = experiment: Toxicity in CD1 mouse assessed as decrease in weight respect to day zero at 300 mg/kg, po after 3 days; type: organism-based; design: dose 300 mg/kg, route oral; scale not given: the % may be the effect or the level left; settings: in vivo, 72 h; outline: as §3
Mus musculus [6] = experiment: Toxicity in CD1 mouse kidney at 300 mg/kg, ip after 3 days by histological study; type: organism-based; design: dose 300 mg/kg, route intraperitoneal; settings: in vivo, 72 h; outline: as §2
Trypanosoma cruzi [7] = experiment: Antitrypanosomal activity against Trypanosoma cruzi infected in po dosed CD1 mouse assessed as prevention of amastigote nest in heart administered daily for 14 days measured on day 45; type: functional, organism-based; outline: as §4
Mus musculus [8] = experiment: Toxicity in CD1 mouse lung at 450 mg/kg, po after 3 days by histological study; type: organism-based; design: dose 450 mg/kg, route oral; settings: in vivo, 72 h; outline: as §2
Mus musculus [9] = experiment: Toxicity in CD1 mouse liver at 300 mg/kg, ip after 3 days by histological study; type: organism-based; design: dose 300 mg/kg, route intraperitoneal; settings: in vivo, 72 h; outline: as §2
Mus musculus [10] = experiment: Toxicity in CD1 mouse assessed as survival at 450 mg/kg, po after 3 days; type: organism-based; design: dose 450 mg/kg, route oral; settings: in vivo, 72 h; outline: as §1
Mus musculus [11] = experiment: Toxicity in CD1 mouse heart at 450 mg/kg, po after 3 days by histological study; type: organism-based; design: dose 450 mg/kg, route oral; settings: in vivo, 72 h; outline: as §2
Mus musculus [12] = experiment: Toxicity in CD1 mouse assessed as survival at 150 mg/kg, ip after 3 days; type: organism-based; design: dose 150 mg/kg, route intraperitoneal; settings: in vivo, 72 h; outline: as §1
Mus musculus [13] = experiment: Toxicity in CD1 mouse assessed as survival at 300 mg/kg, ip after 3 days; type: organism-based; design: dose 300 mg/kg, route intraperitoneal; settings: in vivo, 72 h; outline: as §1
Mus musculus [14] = experiment: Toxicity in CD1 mouse intestine at 450 mg/kg, po after 3 days by histological study; type: organism-based; design: dose 450 mg/kg, route oral; settings: in vivo, 72 h; outline: as §2
Mus musculus [15] = experiment: Toxicity in CD1 mouse assessed as decrease in weight respect to day zero at 150 mg/kg, ip after 3 days; type: organism-based; design: dose 150 mg/kg, route intraperitoneal; scale not given: the % may be the effect or the level left; settings: in vivo, 72 h; outline: as §3
Trypanosoma cruzi [16] = experiment: Growth inhibition of Trypanosoma cruzi Tulahuen 2 epimastigote at 5 uM after 5 days; type: functional; design: Activity: scale not given: the % may be the effect or the level left
Mus musculus [17] = experiment: Toxicity in CD1 mouse kidney at 450 mg/kg, po after 3 days by histological study; type: organism-based; design: dose 450 mg/kg, route oral; settings: in vivo, 72 h; outline: as §2
Mus musculus [18] = experiment: Toxicity in CD1 mouse brain at 450 mg/kg, po after 3 days by histological study; type: organism-based; design: dose 450 mg/kg, route oral; settings: in vivo, 72 h; outline: as §2
Mus musculus [19] = experiment: Toxicity in CD1 mouse intestine at 300 mg/kg, ip after 3 days by histological study; type: organism-based; design: dose 300 mg/kg, route intraperitoneal; settings: in vivo, 72 h; outline: as §2
Mus musculus [20] = experiment: Toxicity in CD1 mouse brain at 300 mg/kg, ip after 3 days by histological study; type: organism-based; design: dose 300 mg/kg, route intraperitoneal; settings: in vivo, 72 h; outline: as §2
Mus musculus [21] = experiment: Toxicity in CD1 mouse lung at 300 mg/kg, ip after 3 days by histological study; type: organism-based; design: dose 300 mg/kg, route intraperitoneal; settings: in vivo, 72 h; outline: as §2
Mus musculus [22] = experiment: Toxicity in CD1 mouse heart at 300 mg/kg, ip after 3 days by histological study; type: organism-based; design: dose 300 mg/kg, route intraperitoneal; settings: in vivo, 72 h; outline: as §2
Mus musculus [23] = experiment: Toxicity in CD1 mouse assessed as hematocrite level at 450 mg/kg, po after 3 days; type: organism-based; design: dose 450 mg/kg, route oral; settings: in vivo, 72 h
Outline: (§5)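 Healthy female CD1 mice (5–7 per group) received a single oral dose of 450 mg/kg or an i.p. dose of 300 mg/kg, with vehicle controls. On day 3 they were sacrificed under ether anaesthesia. Blood was drawn from the subclavian artery and kept at 0 °C in EDTA or heparin. Leukocytes, haemoglobin, haematocrit, GPT and GOT were measured within 24 h and compared with normal ranges.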

Mus musculus [24] = experiment: Toxicity in CD1 mouse assessed as increase in weight respect to day zero at 300 mg/kg, ip after 3 days; type: organism-based; design: dose 300 mg/kg, route intraperitoneal; settings: in vivo, 72 h; outline: as §3
Mus musculus [25] = experiment: Toxicity in CD1 mouse assessed as glutamic-pyruvate transaminase level at 450 mg/kg, po after 3 days; type: organism-based; design: dose 450 mg/kg, route oral; settings: in vivo, 72 h; outline: as §5
Mus musculus [26] = experiment: Toxicity in CD1 mouse assessed as haemoglobin level at 300 mg/kg, ip after 3 days; type: organism-based; design: dose 300 mg/kg, route intraperitoneal; settings: in vivo, 72 h; outline: as §5
Mus musculus [27] = experiment: Toxicity in CD1 mouse assessed as hematocrite level at 300 mg/kg, ip after 3 days; type: organism-based; design: dose 300 mg/kg, route intraperitoneal; settings: in vivo, 72 h; outline: as §5
Mus musculus [28] = experiment: Toxicity in CD1 mouse assessed as leukocyte level at 300 mg/kg, ip after 3 days; type: organism-based; design: dose 300 mg/kg, route intraperitoneal; settings: in vivo, 72 h; outline: as §5
Mus musculus [29] = experiment: Toxicity in CD1 mouse assessed as haemoglobin level at 450 mg/kg, po after 3 days; type: organism-based; design: dose 450 mg/kg, route oral; settings: in vivo, 72 h; outline: as §5
Mus musculus [30] = experiment: Toxicity in CD1 mouse assessed as leukocyte level at 450 mg/kg, po after 3 days; type: organism-based; design: dose 450 mg/kg, route oral; settings: in vivo, 72 h; outline: as §5
Mus musculus [31] = experiment: Toxicity in CD1 mouse assessed as glutamic-oxalacetate transaminase level at 450 mg/kg, po after 3 days; type: organism-based; design: dose 450 mg/kg, route oral; settings: in vivo, 72 h; outline: as §5

SMILES	Activity (Mus musculus [2])	Activity (Mus musculus [3])	Activity (Mus musculus [6])	Activity (Mus musculus [8])	Activity (Mus musculus [9])	Activity (Mus musculus [11])	Activity (Mus musculus [14])	Activity (Mus musculus [17])	Activity (Mus musculus [18])	Activity (Mus musculus [19])	Activity (Mus musculus [20])	Activity (Mus musculus [21])	Activity (Mus musculus [22])	also measured
COCCNC(=O)N/N=C/c1ccc([N+](=O)[O-])o1	Toxic	0%	Non-toxic	Non-toxic	Toxic	Non-toxic	Non-toxic	Toxic	Non-toxic	Non-toxic	Non-toxic	Non-toxic	Non-toxic	Activity (Mus musculus [1]): Non-toxic; Activity (Trypanosoma cruzi [4]): Active; Activity (Mus musculus [5]): 0%; Activity (Trypanosoma cruzi [7]): Active; Activity (Mus musculus [10]): Non-toxic; Activity (Mus musculus [12]): Non-toxic; Activity (Mus musculus [13]): Toxic; Activity (Mus musculus [15]): 1%; inhibition of growth at 5 µM (Trypanosoma cruzi [16]; Trypanosoma cruzi, Tulahuen 2, 120 h, read-out: GI): 20%
CCCCCCCCOC(=O)N/N=C/c1ccc([N+](=O)[O-])o1	Toxic	11%	Non-toxic	Non-toxic	Toxic	Non-toxic	Non-toxic	Non-toxic	Non-toxic	Non-toxic	Non-toxic	Non-toxic	Non-toxic	Activity (Mus musculus [23]): 36.4%; Activity (Mus musculus [24]): 4%; Activity (Mus musculus [25]): 30 IU/L; Activity (Mus musculus [26]): 13.8 g/dL; Activity (Mus musculus [27]): 43.6%; Activity (Trypanosoma cruzi [16]): 84%; Activity (Mus musculus [28]): 5300 µL⁻¹; Activity (Mus musculus [29]): 11.9 g/dL; Activity (Mus musculus [30]): 6600 µL⁻¹; Activity (Mus musculus [31]): 119 IU/L

— ChEMBL document CHEMBL1154044, “5-Nitro-2-furyl derivative actives against Trypanosoma cruzi: preliminary in vivo studies” (Eur J Med Chem, 2009)
